Compounds with a hit are over-represented: about 29% of the library has one in this group of screens.
CYP2C9 inh: blockers of cytochrome P450 2C9 activity – biochemical, luminescence, ADME assay, primary screen | P11712 | 96,000 tested, 20% active | AID 777, 2007 | inhibition, % at 5 µM | CYP2C9 Supersomes, luciferin-H conversion;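 active means blocking of liver enzyme CYP2C9 beyond about 50% at 5 µM, limit read from the data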
Ecoli tolC: growth inhibitors of E. coli tolC mutant, primary screen, strain BW25113 ΔtolC::kan, 384-well; OD615; growth inhibition, % at 10 µM (by protocol); 65,000 tested, 2.2% active; AID 573, 2007;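 active means growth inhibition at or above a cutoff equal to the mean over every tested compound plus 3 SD, cut at about 60% in these data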;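 further: growth measured after 20 h incubation at 37 °C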
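Signal: optical density read at 615 nm; Assay system: E. coli ΔtolC::kan strain BW25113; Times: 20 h incubation with compound, 37 °C; Dosing: 10 µM final, single dose.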
E coli WT exp: growth inhibitors of wild-type E. coli, primary screen, strain BW25113, expanded library, OD600 | growth inhibition, % at 100 µM | AID 710, 2007 | 98,000 tested, 0.15% active | OD600 absorbance;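 active means growth inhibition above about 50% at one test dose, limit read from the data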;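 further: growth measured after 20 h incubation at 37 °C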
CYP2C19 activ: human CYP2C19 activators, primary screen, biochemical, luminescence; recombinant CYP2C19, luciferin-H EGE luminescence; hits give high values; 0 = fully inhibited enzyme, 1 = untreated enzyme; activation factor at 5 µM; 96,000 tested, under 10 active;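 active means activation factor of at least 2 at 5 µM in the primary screen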
Target sequence (P33261 whole entry, looked up): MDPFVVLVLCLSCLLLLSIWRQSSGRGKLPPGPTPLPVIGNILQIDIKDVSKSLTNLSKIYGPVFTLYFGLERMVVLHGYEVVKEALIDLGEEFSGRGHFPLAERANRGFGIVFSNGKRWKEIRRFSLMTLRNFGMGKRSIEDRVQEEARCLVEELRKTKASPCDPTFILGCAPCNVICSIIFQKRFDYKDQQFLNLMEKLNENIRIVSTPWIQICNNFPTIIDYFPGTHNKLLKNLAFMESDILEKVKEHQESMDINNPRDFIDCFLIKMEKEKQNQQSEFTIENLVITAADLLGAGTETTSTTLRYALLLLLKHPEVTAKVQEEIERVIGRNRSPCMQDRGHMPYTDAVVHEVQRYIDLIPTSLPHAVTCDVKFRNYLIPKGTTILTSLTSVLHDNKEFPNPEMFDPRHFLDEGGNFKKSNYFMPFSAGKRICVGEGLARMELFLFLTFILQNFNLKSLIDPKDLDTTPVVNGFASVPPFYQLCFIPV
CYP2C9 activ: human CYP2C9 activators, primary screen, biochemical, luminescence; recombinant CYP2C9, luciferin-H conversion; hits give high values; factor 1 = untreated enzyme, 0 = blocked; activation factor at 5 µM; Cytochrome P450 2C9 (Homo sapiens), P11712; AID 1024, 2008; 96,000 tested, 1.4% active;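 active means activation factor of 2 or more for CYP2C9 at a 5 µM dose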
CYP2C19 inhib: blockers of cytochrome P450 2C19 activity – biochemical, luminescence, ADME assay, primary screen | inhibition, % at 5 µM | CYP2C19 Supersomes, luciferin-H EGE luminescence, 30 min | 96,000 tested, 21% active | AID 778, 2007 | P33261;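 active means CYP2C19 inhibition above a set limit at 5 µM in the primary screen, cut at about 50% in these data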
A number is an active result; – = inactive; · = no result given.

SMILES	CYP2C9 inh	Ecoli tolC	E coli WT exp	CYP2C19 activ	CYP2C9 activ	CYP2C19 inhib
CCC(=O)N1CCc2cc(Br)cc(S(=O)(=O)CCC(=O)NCCc3ccccc3)c21	71.5	·	–	–	–	–
O=C(c1ccc(NC(=O)C2(c3ccccc3)CCOCC2)cc1)N1CCOCC1	–	–	–	–	–	–
CCn1c(CNc2ccccc2Cl)nnc1SCCN1CCCCC1	–	–	–	–	–	–
Cc1c(NS(=O)(=O)CC23CCC(CC2=O)C3(C)C)c(=O)n(-c2ccccc2)n1C (stereo not given)	–	–	–	–	–	55
CC(C)(C)c1cc(CN2CCCCC2)cc(C(C)(C)C)c1O	–	·	–	–	–	–
O=C1CC(c2cccs2)c2cc3c(cc2N1)OCO3 (stereo not given)	–	–	–	–	–	67.1
Cc1ccc(Cl)cc1N1CCN(S(C)(=O)=O)CC1	–	·	–	–	–	–
Fc1cc2nc(-c3ccncc3)[nH]c2cc1F	–	–	–	–	–	64.2
Cc1ccc(C(c2nnnn2Cc2cccs2)N2CCN(Cc3ccc4c(c3)OCO4)CC2)cc1 (stereo not given)	–	–	–	–	–	62
CC(=O)NC(CCS(C)(=O)=O)C(=O)Nc1c(C)cccc1C (stereo not given)	–	–	–	–	–	–
COc1ccc(CNC(=O)C(=O)NCC2CCCO2)cc1 (stereo not given)	–	·	–	–	–	–
Cc1c(N=Cc2ccc(-c3ccc(Cl)cc3)o2)c(=O)n(-c2ccccc2)n1C	–	–	–	–	–	59
O=C(OCCN1CCCCC1)c1ccc(Cl)cc1	–	·	–	–	–	–
c1ccc2c(c1)ncn2CCn1cnc2ccccc21	–	–	·	–	–	–
Cc1cc(N2CCN(C(=O)c3ccco3)CC2)n2nc(-c3cccc(F)c3)cc2n1	88	–	–	–	–	83
Cc1ccc(-n2c(C)cc(C(=O)OCC(=O)N(C)C3CCS(=O)(=O)C3)c2C)cc1 (stereo not given)	–	–	–	–	–	–
CC(OC(=O)CN(C)S(=O)(=O)c1ccc(Cl)cc1)C(=O)Nc1cccc(Cl)c1 (stereo not given)	–	·	–	–	–	–
Cc1ccc(-n2nc(C(=O)N/N=C/c3cccc(C(F)(F)F)c3)c3ccccc3c2=O)cc1C	–	·	–	–	–	–
O=C(CSc1ccccn1)c1ccc2c(c1)OCO2	–	–	–	–	–	98
Cc1ccc(N(C)S(=O)(=O)c2ccc(C)cc2)cc1	50.8	·	–	–	–	89.9
O=C(N/N=C/c1ccc(Br)o1)/C(=C/c1ccc([N+](=O)[O-])cc1)NC(=O)c1ccccc1	–	·	–	–	–	52
Cc1ccc(S(=O)(=O)N(C)c2ccc(OCC(=O)O)cc2)cc1	–	·	–	–	–	–
C#CCN1C(=O)C(O)(CC(=O)c2ccc(OC)c(OC)c2)c2ccccc21 (stereo not given)	–	–	–	–	–	–
Cc1ccc(NC(=O)NC2(C(=O)NCc3ccccc3)CCCCC2)cc1	–	·	–	–	–	–
CCCn1c(SCC(=O)Nc2ccc3c(c2)OCO3)nc2c1c(=O)n(C)c(=O)n2C	–	–	–	–	–	–
SMILES	CYP2C9 inh	Ecoli tolC	E coli WT exp	CYP2C19 activ	CYP2C9 activ	CYP2C19 inhib
CC1=C(C(=O)OC(C)C)C(c2ccco2)NC(=O)N1 (stereo not given)	–	·	–	–	–	–
Cc1cc(C)n(C(=O)C23CC4CC(CC(C4)C2)C3)n1	–	–	–	–	–	–
O=C(O)CCc1ccc(-c2ccccc2)n1Cc1ccco1	–	–	–	–	–	62.7
COc1ccc(C(=O)Cn2nnc(-c3ccccc3F)n2)cc1	–	–	–	–	–	55
CCOCCn1c(COc2ccccc2)nc2ccccc21	–	–	–	–	–	51
COc1ccc(CCNC(=O)Cn2nnc(-c3cccc(OC)c3OC)n2)cc1OC	–	–	–	–	–	–
Cc1cc(-c2cccc([N+](=O)[O-])c2)nc2ccc3ccccc3c12	–	·	–	–	–	–
CCC(C(=O)NCc1ccco1)N(Cc1cccs1)C(=O)CNS(=O)(=O)c1ccccc1 (stereo not given)	–	·	–	–	–	–
COc1ccc(S(=O)(=O)CCC(=O)N2c3ccccc3CC2C)cc1 (stereo not given)	–	–	–	–	2	–
CN(C(=O)CSc1ccccc1C(=O)O)C1CCCCC1	–	·	–	–	–	–
O=C(Nc1nc2ccccc2s1)C1CCCN1S(=O)(=O)c1ccc(Cl)cc1 (stereo not given)	97	86	–	–	–	96
O=C(O)CC(C(=O)Nc1cccc(C(F)(F)F)c1)C1CCCO1 (stereo not given)	–	–	–	–	–	–
O=C(NCCNS(=O)(=O)c1ccccc1Cl)c1cc(OCC(F)(F)F)ccc1OCC(F)(F)F	–	·	–	–	–	–
O=C(NCc1ccccc1)C12CN(Cc3ccccc3)CC1C(c1cccc([N+](=O)[O-])c1)=NO2 (stereo not given)	–	·	–	–	–	74
O=C(N(c1ccccc1)c1ccccc1)n1ccnc1	·	–	–	·	·	·
CS(=O)(=O)N(CC(=O)Nc1cccc(F)c1)c1cccc([N+](=O)[O-])c1	61	·	–	–	–	–
Cc1cc(=O)n2nc(N3CCCC(C(=O)N4CCc5ccccc54)C3)sc2n1 (stereo not given)	58	–	–	–	–	–
CCCOc1ccc(-c2nc(C#N)c(N3CCN(CC)CC3)o2)cc1	–	–	–	–	–	–
Cc1nc2ccc(NC(=S)NC(C)C)cc2nc1C	–	·	–	–	–	–
COc1cc(C2c3sc(=O)[nH]c3SC3C4CCC(C4)C23)ccc1O (stereo not given)	52.6	–	–	–	–	50.8
CN1Cc2c(N3CCOCC3)nc(SCc3ccccc3)c(C#N)c2CC1(C)C	90.7	–	–	–	–	–
Cc1cc(C)n(-c2nc(-c3ccc(Cl)cc3)cs2)n1	–	·	–	–	–	–
CC1(C)CC(=O)c2c(O)cc(OCc3ccc(Br)cc3)cc2O1	85	·	–	–	–	61
O=C(CC(=O)c1cc(Cl)ccc1O)c1ccccc1	–	96.6	–	–	–	–

Screening results: PubChem BioAssay, several laboratories
